Our source for the Activity and MIC values is ChEMBL document CHEMBL3272259, “Nitroimidazoles with antibacterial activity against Neisseria gonorrhoeae” (1977).

In one experiment the test system is Candida albicans. Nature of the experiment: Antifungal activity against Candida albicans. In kind it is functional, organism-based.
Another experiment deals with Tritrichomonas foetus. In words: Antibacterial activity against Tritrichomonas foetus 1002-96-27 after 48 hrs by ten-fold serial dilution method. It counts as functional. The conditions noted are these: 1002-96-27, 48 h. The gist of the method: (§1)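 Trichomonads were cultured in Diamond medium with 5% serum and incubated 48 h at 37 °C. Cultures were examined microscopically for motile cells, and the MIC (µg/mL) is the lowest concentration giving no motile organisms.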

The subject of a further experiment is Neisseria gonorrhoeae. Nature of the experiment: Antibacterial activity against Neisseria gonorrhoeae ATCC 19424 after 48 hrs by ten-fold serial dilution method. The conditions noted are these: ATCC 19424, 48 h. In kind it is functional. In short, it runs like this:
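Tested on chocolate agar made from GC agar base with hemoglobin and Supplement C, incubated 48 h at 37 °C. Plates were checked visually, and the MIC (µg/mL) is the lowest concentration with no visible growth.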

For a further experiment, the system named is Pentatrichomonas hominis. In words: Antibacterial activity against Pentatrichomonas hominis ATCC 30000 after 48 hrs by ten-fold serial dilution method. In kind it is functional. The settings on record: ATCC 30000, 48 h. The gist of the method: as §1
In the next experiment the test system is Bacteroides fragilis. Nature of the experiment: Antibacterial activity against Bacteroides fragilis ATCC 23745 after 24 hrs by ten-fold serial dilution method. The settings on record: ATCC 23745, 24 h. It counts as functional. In short, it runs like this:
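Grown in Fluid Thioglycollate Broth and incubated 24 h at 37 °C. Growth was read by eye, and the MIC (µg/mL) is the lowest concentration that prevented visible growth.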

For a further experiment, the system named is Trichomonas vaginalis. In words: Antibacterial activity against Trichomonas vaginalis ATCC 30001 after 48 hrs by ten-fold serial dilution method. The settings on record: ATCC 30001, 48 h. It counts as functional. The gist of the method:
as §1

The subject of the next experiment is Clostridium perfringens. In words: Antibacterial activity against Clostridium perfringens ATCC 13124 after 24 hrs by ten-fold serial dilution method. In kind it is functional. The conditions noted are these: ATCC 13124, 24 h. The gist of the method: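 Grown in Fluid Thioglycollate Broth and incubated 24 h at 37 °C. Growth was checked by eye after incubation. MIC was taken as the lowest concentration, in μg/mL, that prevented visible growth.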

Values after ≈ are worked out from the molar mass of the structure shown. Active and inactive are the calls of the source. The rule behind the calls is not given here.

For the molecule `Cn1c([N+](=O)[O-])cnc1SCCCCCCCCCCCCCCCC(=O)O`, the result with Candida albicans was inactive. In addition, the MIC (usually the least concentration at which growth counts as inhibited) was 100 µg/mL (≈ 242 µM) in the experiment with Tritrichomonas foetus; over 100 µg/mL against Neisseria gonorrhoeae; 100 µg/mL (≈ 242 µM) with Pentatrichomonas hominis; over 100 µg/mL in the experiment on Bacteroides fragilis; 100 µg/mL (≈ 242 µM) in the experiment on Trichomonas vaginalis; over 100 µg/mL against Clostridium perfringens.

Turning to `Cn1c([N+](=O)[O-])cnc1S(=O)(=O)CCC(=O)O`, the outcome in the experiment on Candida albicans was inactive. The MIC is 100 µg/mL (≈ 380 µM) against Tritrichomonas foetus; 100 µg/mL (≈ 380 µM) against Neisseria gonorrhoeae; 100 µg/mL (≈ 380 µM) against Pentatrichomonas hominis; over 100 µg/mL with Bacteroides fragilis; 100 µg/mL (≈ 380 µM) in the experiment with Trichomonas vaginalis; over 100 µg/mL with Clostridium perfringens.

`COC(=O)CCCCCCCCCCS(=O)(=O)c1ncc([N+](=O)[O-])n1C`: the result in the experiment on Candida albicans was inactive. The minimal inhibitory concentration (MIC) with Tritrichomonas foetus, against Neisseria gonorrhoeae, with Pentatrichomonas hominis, in the experiment with Bacteroides fragilis, with Trichomonas vaginalis and with Clostridium perfringens was over 100 µg/mL in each case.

Take `Cn1c([N+](=O)[O-])cnc1S(=O)(=O)CCCCC(=O)O`: the outcome in the experiment with Candida albicans was inactive. The MIC against Tritrichomonas foetus was over 100 µg/mL; with Neisseria gonorrhoeae, 100 µg/mL (≈ 343 µM); against Pentatrichomonas hominis, 100 µg/mL (≈ 343 µM); against Bacteroides fragilis, 100 µg/mL (≈ 343 µM); against Trichomonas vaginalis, 100 µg/mL (≈ 343 µM); in the experiment with Clostridium perfringens, over 100 µg/mL.

Take `Br.Cn1ccnc1SCCOc1ccc(Br)cc1`: in the experiment with Candida albicans, the outcome was inactive. The MIC against Tritrichomonas foetus is over 100 µg/mL; against Neisseria gonorrhoeae, 100 µg/mL; against Pentatrichomonas hominis, over 100 µg/mL; in the experiment with Bacteroides fragilis, 100 µg/mL; against Trichomonas vaginalis, over 100 µg/mL; against Clostridium perfringens, over 100 µg/mL.

For the molecule `Cn1c([N+](=O)[O-])cnc1[S+]([O-])CCOc1ccc(C#N)cc1` (centres undefined), the outcome in the experiment with Candida albicans was inactive. The minimal inhibitory concentration (MIC) in the experiment on Tritrichomonas foetus was 100 µg/mL (≈ 312 µM); against Neisseria gonorrhoeae, 100 µg/mL (≈ 312 µM); in the experiment on Pentatrichomonas hominis, 100 µg/mL (≈ 312 µM); with Bacteroides fragilis it was 100 µg/mL (≈ 312 µM); with Trichomonas vaginalis it was 10 µg/mL (≈ 31.2 µM); against Clostridium perfringens, over 100 µg/mL.

As for `Cn1c([N+](=O)[O-])cnc1SCCCOc1ccc(C(=O)O)cc1`, the result in the experiment on Candida albicans was inactive. The MIC against Tritrichomonas foetus is 10 µg/mL (≈ 29.6 µM); in the experiment on Neisseria gonorrhoeae it was 1 µg/mL (≈ 2.96 µM); in the experiment with Pentatrichomonas hominis it was 1 µg/mL (≈ 2.96 µM); with Bacteroides fragilis it was 1 µg/mL (≈ 2.96 µM); against Trichomonas vaginalis, 1 µg/mL (≈ 2.96 µM); with Clostridium perfringens, 10 µg/mL (≈ 29.6 µM).

For the molecule `COC(=O)CCCCCCCCCC[S+]([O-])c1ncc([N+](=O)[O-])n1C` (centres undefined), the outcome in the experiment on Candida albicans was inactive. Moreover, the MIC with Tritrichomonas foetus was 100 µg/mL (≈ 268 µM); against Neisseria gonorrhoeae it was 100 µg/mL (≈ 268 µM); against Pentatrichomonas hominis, 100 µg/mL (≈ 268 µM); with Bacteroides fragilis, over 100 µg/mL; against Trichomonas vaginalis, 100 µg/mL (≈ 268 µM); in the experiment with Clostridium perfringens, over 100 µg/mL.

`Cn1cc([N+](=O)[O-])nc1SCCCCCCC(=O)O`: in the experiment with Candida albicans, the result was inactive. In addition, the MIC against Tritrichomonas foetus is 100 µg/mL (≈ 348 µM); against Neisseria gonorrhoeae, over 100 µg/mL; in the experiment with Pentatrichomonas hominis it was 100 µg/mL (≈ 348 µM); in the experiment with Bacteroides fragilis, over 100 µg/mL; against Trichomonas vaginalis it was 100 µg/mL (≈ 348 µM); with Clostridium perfringens, over 100 µg/mL.

Consider `Cn1c([N+](=O)[O-])cnc1[S+]([O-])CCCCCCCOc1ccccc1[N+](=O)[O-]` (centres undefined), for which the result in the experiment on Candida albicans was inactive. The MIC in the experiment on Tritrichomonas foetus is 100 µg/mL (≈ 244 µM); with Neisseria gonorrhoeae, over 100 µg/mL; with Pentatrichomonas hominis it was 100 µg/mL (≈ 244 µM); in the experiment on Bacteroides fragilis, 100 µg/mL (≈ 244 µM); in the experiment on Trichomonas vaginalis, 100 µg/mL (≈ 244 µM); against Clostridium perfringens it was over 100 µg/mL.

Consider `Cn1c([N+](=O)[O-])cnc1SCCCCCCCCCCCC(=O)O`, for which, in the experiment on Candida albicans, the outcome was inactive. The MIC was 10 µg/mL (≈ 28 µM) with Tritrichomonas foetus; over 100 µg/mL against Neisseria gonorrhoeae; 10 µg/mL (≈ 28 µM) in the experiment on Pentatrichomonas hominis; 100 µg/mL (≈ 280 µM) in the experiment on Bacteroides fragilis; 10 µg/mL (≈ 28 µM) against Trichomonas vaginalis; over 100 µg/mL in the experiment on Clostridium perfringens.

As for `Cn1c([N+](=O)[O-])cnc1[S+]([O-])CCOc1ccc(C(=O)O)cc1` (centres undefined), in the experiment on Candida albicans, the outcome was inactive. For the same molecule, the MIC with Tritrichomonas foetus, with Neisseria gonorrhoeae, in the experiment on Pentatrichomonas hominis, against Bacteroides fragilis, against Trichomonas vaginalis and in the experiment with Clostridium perfringens was 100 µg/mL (≈ 295 µM) each time.

Turning to `CCOC(=O)c1ccc(OCCCCCCCCCCSc2ncc([N+](=O)[O-])n2C)c([N+](=O)[O-])c1`, the result in the experiment on Candida albicans was inactive. For the same molecule, the MIC is 10 µg/mL (≈ 19.7 µM) against Tritrichomonas foetus; over 100 µg/mL against Neisseria gonorrhoeae; 10 µg/mL (≈ 19.7 µM) against Pentatrichomonas hominis; 10 µg/mL (≈ 19.7 µM) in the experiment with Bacteroides fragilis; 10 µg/mL (≈ 19.7 µM) against Trichomonas vaginalis; over 100 µg/mL in the experiment on Clostridium perfringens.

As for `Cn1c([N+](=O)[O-])cnc1[S+]([O-])CCCCCCCCCCC(=O)O` (centres undefined), the result in the experiment with Candida albicans was inactive. Further, the MIC was 100 µg/mL (≈ 278 µM) in the experiment with Tritrichomonas foetus; 100 µg/mL (≈ 278 µM) against Neisseria gonorrhoeae; 100 µg/mL (≈ 278 µM) against Pentatrichomonas hominis; over 100 µg/mL against Bacteroides fragilis; 10 µg/mL (≈ 27.8 µM) in the experiment with Trichomonas vaginalis; over 100 µg/mL against Clostridium perfringens.

For `Cn1ccnc1SCCOc1ccc(C(=O)O)cc1`, the outcome in the experiment with Candida albicans was inactive. Moreover, the MIC in the experiment with Tritrichomonas foetus, with Neisseria gonorrhoeae, in the experiment on Pentatrichomonas hominis, in the experiment on Bacteroides fragilis, in the experiment on Trichomonas vaginalis and in the experiment on Clostridium perfringens was over 100 µg/mL throughout.

Turning to `Cn1c([N+](=O)[O-])cnc1SCCCCCCCCC(=O)O`, in the experiment on Candida albicans, the outcome was inactive. Also, the MIC against Tritrichomonas foetus was 10 µg/mL (≈ 31.7 µM); against Neisseria gonorrhoeae, 0.1 µg/mL (≈ 0.317 µM); against Pentatrichomonas hominis, 10 µg/mL (≈ 31.7 µM); in the experiment with Bacteroides fragilis, 10 µg/mL (≈ 31.7 µM); with Trichomonas vaginalis, 10 µg/mL (≈ 31.7 µM); against Clostridium perfringens, 10 µg/mL (≈ 31.7 µM).

Consider `Cn1c([N+](=O)[O-])cnc1SCCCCCCC(=O)O`, for which the result in the experiment on Candida albicans was inactive. In addition, the minimum inhibitory concentration (MIC) against Tritrichomonas foetus was 10 µg/mL (≈ 34.8 µM); against Neisseria gonorrhoeae it was 0.1 µg/mL (≈ 0.348 µM); with Pentatrichomonas hominis, 1 µg/mL (≈ 3.48 µM); with Bacteroides fragilis, 1 µg/mL (≈ 3.48 µM); in the experiment on Trichomonas vaginalis it was 1 µg/mL (≈ 3.48 µM); in the experiment with Clostridium perfringens, 1 µg/mL (≈ 3.48 µM).
